According to ChEMBL document CHEMBL4765234 (J Med Chem, 2016):
The source made the active and inactive calls. The calls are words filed in the database; no cut-off is given here.

Columns and labels:
[1] = AUC in hyperglycemic Balb/c mouse plasma at […] measured upto 60 mins; assay type: ADME, organism-based
[2] = Drug distribution in C57BL/6 mouse plasma at 3 microg/kg, iv administered as single dose observed at 20 to 40 mins by LC-MS/MS analysis; assay type: ADME, organism-based; conditions: in vivo, 0.003 mg/kg, time 20-40 min, dose 3 µg/kg
How it was run: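 Tracer microdose study in fed male C57BL/6 mice: single 3 μg/kg IV dose in 25% HP-BCD. Mice were killed by cervical dislocation, and spleen, ascending colon, skeletal muscle and plasma were sampled at 20 and 40 min.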

[3] = AUC in hyperglycemic Balb/c mouse plasma at 3.67 mg/kg measured upto 60 mins; assay type: ADME, organism-based; design: dose 3.67 mg/kg, time <=60
[4] = Cmax in dog plasma at 5 mg/kg, po or 1 mg/kg, iv by LC/MS/MS analysis; assay type: ADME, organism-based, Canis lupus familiaris; design: dose 5 mg/kg
How it was run: (§1)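 Dosing was oral and intravenous in mice, rats or beagle dogs. Blood was drawn at set time points into EDTA and processed to plasma. Plasma was assayed by LC/MS/MS. Clearance, Cmax and terminal half-life were derived by noncompartmental analysis.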

[5] = Tmax in rat at 10 mg/kg, po or 3 mg/kg, iv by LC/MS/MS analysis; assay type: ADME, organism-based; conditions: in vivo
How it was run: (§2)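 Mice, rats and beagle dogs dosed; blood drawn at set times into EDTA, processed to plasma and assayed by LC/MS/MS. Parameters (clearance, Vdss, terminal half-life, Cmax, Tmax, oral bioavailability) derived by noncompartmental analysis.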

[6] = Elimination half-life in mouse plasma at 10 mg/kg, po or 1 mg/kg, iv by LC/MS/MS analysis; conditions: read-out: beta t1/2 (converted)
[7] = Clearance in rat plasma at 10 mg/kg, po or 3 mg/kg, iv by LC/MS/MS analysis; assay type: ADME, organism-based; how it was run: as §1
[8] = Volume of distribution at steady state in rat at 10 mg/kg, po or 3 mg/kg, iv by LC/MS/MS analysis; assay type: ADME, organism-based; conditions: in vivo, read-out: Vdss; how it was run: as §2
[9] = Oral bioavailability in mouse at 10 mg/kg by LC/MS/MS analysis; assay type: ADME, organism-based; conditions: in vivo; how it was run: as §2
[10] = target: Free fatty acid receptor 1 (Mus musculus) (UniProt Q76JU9); experiment: Agonist activity at GPR40 in mouse pancreatic islets assessed as induction of glucose-mediated insulin secretion measured after 90 mins in EBSS buffer by ELISA; conditions: filed as agonist
Chain of Free fatty acid receptor 1 (Mus musculus) (Q76JU9 whole entry): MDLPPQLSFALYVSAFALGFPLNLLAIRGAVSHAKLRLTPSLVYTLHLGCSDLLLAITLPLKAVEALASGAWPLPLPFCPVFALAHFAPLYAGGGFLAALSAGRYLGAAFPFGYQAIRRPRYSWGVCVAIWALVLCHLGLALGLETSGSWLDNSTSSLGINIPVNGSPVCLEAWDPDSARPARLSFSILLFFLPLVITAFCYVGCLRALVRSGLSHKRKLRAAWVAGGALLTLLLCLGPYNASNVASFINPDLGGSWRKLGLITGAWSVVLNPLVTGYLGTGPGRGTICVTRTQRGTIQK

[11] = Cmax in rat plasma at 10 mg/kg, po or 3 mg/kg, iv by LC/MS/MS analysis; assay type: ADME, organism-based; design: dose 10 mg/kg; how it was run: as §1
[12] = Oral bioavailability in rat at 10 mg/kg by LC/MS/MS analysis; assay type: ADME, organism-based; conditions: in vivo; how it was run: as §2
[13] = Tmax in dog at 5 mg/kg, po or 1 mg/kg, iv by LC/MS/MS analysis; assay type: ADME, organism-based, Canis lupus familiaris; conditions: in vivo; how it was run: as §2
[14] = Drug metabolism in human hepatocytes assessed as O-dealkylation by measuring 4-((2,3-dihydrospiro[indene-1,4'-piperidine]-1'-yl)methyl)benzoic acid metabolite formation by LC-MS/MS analysis; assay type: ADME, cell-based, Hepatocyte
[15] = Volume of distribution at steady state in mouse at 10 mg/kg, po or 1 mg/kg, iv by LC/MS/MS analysis; assay type: ADME, organism-based; conditions: in vivo, read-out: Vdss; how it was run: as §2
[16] = Clearance in dog plasma at 5 mg/kg, po or 1 mg/kg, iv by LC/MS/MS analysis; assay type: ADME, organism-based, Canis lupus familiaris; how it was run: as §1
[17] = Elimination half-life in rat plasma at 10 mg/kg, po or 3 mg/kg, iv by LC/MS/MS analysis; conditions: read-out: beta t1/2 (converted)
[18] = Oral bioavailability in dog at 5 mg/kg by LC/MS/MS analysis; assay type: ADME, organism-based, Canis lupus familiaris; conditions: in vivo; how it was run: as §2
[19] = Drug metabolism in dog hepatocytes assessed as demethylation by LC-MS/MS analysis; assay type: ADME, cell-based, Canis lupus familiaris, Hepatocyte
[20] = Cmax in type 2 diabetic mellitus human at 270 mg, po administered as single dose; assay type: ADME, organism-based; design: route oral, dose 270 mg; conditions: in vivo
How it was run: (§3)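 Type 2 diabetic subjects each received a single oral dose. Plasma drug levels were followed over time. Parameters were derived by noncompartmental analysis and reported as geometric means with CV%. CL/F is apparent total clearance and Vz/F is apparent terminal-phase volume.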

[21] = Drug metabolism in dog urine assessed as metabolite formation by LC-MS/MS analysis; assay type: ADME, tissue-based, Canis lupus familiaris
[22] = Apparent volume of distribution in type 2 diabetic mellitus human at 540 mg, po administered as single dose; assay type: ADME, organism-based; conditions: in vivo, read-out: Vz/F; how it was run: as §3
[23] = Cmax in type 2 diabetic mellitus human at 540 mg, po administered as single dose; assay type: ADME, organism-based; design: route oral, dose 540 mg; conditions: in vivo; how it was run: as §3
[24] = Cmax in type 2 diabetic mellitus human at 1080 mg, po administered as single dose; assay type: ADME, organism-based; design: route oral, dose 1080 mg; conditions: in vivo; how it was run: as §3
[25] = Tmax in type 2 diabetic mellitus human at 540 mg, po administered as single dose; assay type: ADME, organism-based; conditions: in vivo
How it was run: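 Single oral dose given to type 2 diabetic subjects; plasma drug levels followed over time. Cmax, Tmax, terminal half-life, AUC(0−∞), CL/F and Vz/F obtained by noncompartmental analysis and reported as geometric means with CV%.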

[26] = Apparent volume of distribution in type 2 diabetic mellitus human at 270 mg, po administered as single dose; assay type: ADME, organism-based; conditions: in vivo, read-out: Vz/F; how it was run: as §3
[27] = Drug metabolism in rat hepatocytes assessed as oxidation by LC-MS/MS analysis; assay type: ADME, cell-based, Hepatocyte
[28] = Drug metabolism in mouse hepatocytes assessed as N-dealkylation by LC-MS/MS analysis; assay type: ADME, cell-based, Hepatocyte
[29] = Drug metabolism in dog urine assessed as N-dealkylation by LC-MS/MS analysis; assay type: ADME, tissue-based, Canis lupus familiaris

Q: Which AUC at 1 h [1] does the source give for CC#C[C@@H](CC(=O)O)c1ccc(OCc2ccc(CN3CCC4(CC3)CN(C)c3ccccc34)cc2)cc1 here?
A: 1030 ng·h/mL

Q: With CC#C[C@@H](CC(=O)O)c1ccc(OCc2ccc(CN3CCC4(C=Cc5ccccc54)CC3)s2)cc1 as the molecule, how does the Drug uptake [2] read?
A: Active

Q: What about the AUC at 1 h [3] of the same molecule?
A: 1060 ng·h/mL

Q: For CC#C[C@@H](CC(=O)O)c1ccc(OCc2ccc(CN3CCC4(C=Cc5ccccc54)CC3)cc2)cc1 [LY2881835], which Cmax [4] is on record?
A: 2860 ng/mL

Q: And the Tmax [5]?
A: 0.25 h

Q: What about the half-life [6] of the same molecule?
A: 2 h

Q: And the clearance [7]?
A: 11.6 mL/min/kg

Q: And the Vd [8]?
A: 0.4 L/kg

Q: And the bioavailability [9]?
A: 64%

Q: And the Activity [10]?
A: Active

Q: What about the Cmax [11] of the same molecule?
A: 11200 ng/mL

Q: And the bioavailability [12]?
A: 71%

Q: What about the Tmax [13] of the same molecule?
A: 3 h

Q: What about the Drug metabolism [14] of the same molecule?
A: Metabolite_Detected

Q: What about the Vd [15] of the same molecule?
A: 1.4 L/kg

Q: What about the clearance [16] of the same molecule?
A: 4.9 mL/min/kg

Q: And the half-life [17]?
A: 2 h

Q: What about the bioavailability [18] of the same molecule?
A: 74%

Q: With CC#C[C@@H](CC(=O)O)c1ccc(OCc2ccc(CN3CCCc4cccc(OC)c43)s2)cc1 as the molecule, how does the Drug metabolism [19] read?
A: Metabolite_Detected

Q: And the Cmax [20]?
A: 2000 ng/mL

Q: What about the Drug metabolism [21] of the same molecule?
A: Metabolite_Notdetected

Q: What about the Vd/F [22] of the same molecule?
A: 273 L

Q: And the Cmax [23]?
A: 3780 ng/mL

Q: And the Cmax [24]?
A: 7950 ng/mL

Q: And the Tmax [25]?
A: 4 h

Q: And the Vd/F [26]?
A: 244 L

Q: What does the source list for CC#C[C@@H](CC(=O)O)c1ccc(OCc2ccc(CN3CCC4(CCc5ccccc54)CC3)s2)cc1?
A: Drug metabolism [27]: Metabolite_Detected; Drug metabolism [28]: Metabolite_Detected; Drug metabolism [29]: Metabolite_Detected
